Measurements as given in ChEMBL document CHEMBL1156002, “Synthesis, Raman, FT-IR, NMR spectroscopic characterization, antimicrobial activity, cytotoxicity and DNA binding of new mixed aza-oxo-thia macrocyclic compounds” (2009).
Values after ≈ are worked out from the molar mass of the structure shown. Active and inactive are the calls of the source. The rule behind the calls is not given here.

What was measured:
Escherichia coli = experiment: Antibacterial activity against Escherichia coli ATCC 11230 after 24 hrs by broth micro dilution method; assay type: functional; conditions: ATCC 11230, 24 h
Staphylococcus aureus [1] = experiment: Antibacterial activity against Staphylococcus aureus ATCC 6538 after 24 hrs by broth micro dilution method; assay type: functional; conditions: ATCC 6538, 24 h
Bacillus cereus [2] = experiment: Antibacterial activity against Bacillus cereus ATCC 7064 after 24 hrs by broth micro dilution method; assay type: functional; conditions: ATCC 7064, 24 h
Micrococcus luteus = experiment: Antibacterial activity against Micrococcus luteus La 2971 after 24 hrs by broth micro dilution method; assay type: functional; conditions: La 2971, 24 h
Proteus vulgaris [3] = experiment: Antibacterial activity against Proteus vulgaris ATCC 8427 after 24 hrs by broth micro dilution method; assay type: functional; conditions: ATCC 8427, 24 h
[4] = test system: Mycolicibacterium smegmatis; experiment: Antibacterial activity against Mycobacterium smegmatis CCM 2067 after 24 hrs by broth micro dilution method; assay type: functional; conditions: CCM 2067, 24 h
Pseudomonas aeruginosa [5] = experiment: Antibacterial activity against Pseudomonas aeruginosa ATCC 27853 after 24 hrs by broth micro dilution method; assay type: functional; conditions: ATCC 27853, 24 h
Rhodotorula mucilaginosa [6] = experiment: Antifungal activity against Rhodotorula rubra DSM 70403 after 24 hrs by broth micro dilution method; assay type: functional; conditions: DSM 70403, 24 h
Outline: (§1)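 Broth microdilution was run in cation-adjusted Mueller Hinton Broth. Compounds were dissolved in DMSO at 2 mg mL^-1 and serially diluted two-fold. Yeast precultures were grown in Malt Extract Broth for 48 h. The final inoculum was about 10⁶ cfu mL^-1, and plates were incubated at 37 °C for 24 h. The MIC was read from this series.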

Debaryomyces hansenii [7] = experiment: Antifungal activity against Debaryomyces hansenii DSM 70238 after 24 hrs by broth micro dilution method; assay type: functional; conditions: DSM 70238, 24 h; outline: as §1
[8] = Cytotoxicity against human 23132/87 cells assessed as cell viability at 10 uM after 24 hrs by MTT assay; assay type: functional; conditions: 23132-87, 24 h, read-out: Activity
Outline: (§2)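 Cells were seeded at 3.10³–5.10³ per well in RPMI 1640 with 10% FBS, 4 mM L-glutamine and penicillin/streptomycin, then held 24 h at 37 °C under 5% CO₂. Ligands (DMSO, final 0.5% v/v) were added at 0.1–100 for 24 or 48 h. MTT was added for 4 h and dissolved in 50% DMF/5% SDS. A570 was read, and cytotoxicity was calculated as 100×(OD treated/OD untreated).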

[9] = Cytotoxicity against human 23132/87 cells assessed as cell viability at 100 uM after 24 hrs by MTT assay; assay type: functional; conditions: 23132-87, 24 h, read-out: Activity; outline: as §2
[10] = Cytotoxicity against human 23132/87 cells assessed as cell viability at 0.1 uM after 48 hrs by MTT assay; assay type: functional; conditions: 23132-87, 48 h, read-out: Activity; outline: as §2
[11] = Cytotoxicity against human 23132/87 cells assessed as cell viability at 100 uM after 48 hrs by MTT assay; assay type: functional; conditions: 23132-87, 48 h, read-out: Activity; outline: as §2
A549 [12] = experiment: Cytotoxicity against human A549 cells assessed as cell viability at 0.1 uM after 24 hrs by MTT assay; assay type: functional; conditions: A549, 24 h, read-out: Activity; outline: as §2
A549 [13] = experiment: Cytotoxicity against human A549 cells assessed as cell viability at 1 uM after 24 hrs by MTT assay; assay type: functional; conditions: A549, 24 h, read-out: Activity; outline: as §2
A549 [14] = experiment: Cytotoxicity against human A549 cells assessed as cell viability at 10 uM after 24 hrs by MTT assay; assay type: functional; conditions: A549, 24 h, read-out: Activity; outline: as §2
A549 [15] = experiment: Cytotoxicity against human A549 cells assessed as cell viability at 0.1 uM after 48 hrs by MTT assay; assay type: functional; conditions: A549, 48 h, read-out: Activity; outline: as §2
A549 [16] = experiment: Cytotoxicity against human A549 cells assessed as cell viability at 1 uM after 48 hrs by MTT assay; assay type: functional; conditions: A549, 48 h, read-out: Activity; outline: as §2
A549 [17] = experiment: Cytotoxicity against human A549 cells assessed as cell viability at 10 uM after 48 hrs by MTT assay; assay type: functional; conditions: A549, 48 h, read-out: Activity; outline: as §2
A549 [18] = experiment: Cytotoxicity against human A549 cells assessed as cell viability at 100 uM after 48 hrs by MTT assay; assay type: functional; conditions: A549, 48 h, read-out: Activity; outline: as §2
A549 [19] = experiment: Induction of apoptosis in human A549 cells assessed as DNA fragmentation at 100 uM after 24 hrs by DNA fragmentation assay; assay type: functional, cell-based
Outline: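 10 × 10⁴ cells were seeded in 6-well plates and treated with ligand for 24 h. Cells were then collected and washed in PBS, and DNA was extracted with a kit. Extracts were run on 1.5% agarose alongside a 100 bp marker, an untreated control and DMSO-treated controls, and ladders were visualized under UV.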

23132-87 = experiment: Induction of apoptosis in human 23132/87 cells assessed as change in nuclear appearance at 100 uM after 24 hrs by hoechst nuclear staining; assay type: functional, cell-based
Outline: (§3)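 Cells grown in 6-well plates were treated for 24 h, washed three times in PBS and fixed in ice-cold methanol for 10 min. They were stained with Hoechst 33258 for 5 min, destained in double-distilled water for 5 min and examined by fluorescence microscopy. Untreated and DMSO-treated cells served as controls.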

A549 [20] = experiment: Induction of apoptosis in human A549 cells assessed as change in nuclear appearance at 100 uM after 24 hrs by hoechst nuclear staining; assay type: functional, cell-based; outline: as §3
Calf thymus DNA = experiment: Binding affinity to calf thymus DNA assessed as change in electromagnetic spectrum at 500 uM by UV-vis spectroscopy; assay type: nucleic-acid assay; conditions: Bos taurus
Outline: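 CT-DNA was prepared in ddH₂O and judged protein-free by an A260/A280 ratio of 1.8:1. UV–visible absorption spectra of the DNA solution were recorded without ligand and with increasing ligand amounts.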

Staphylococcus aureus [21] = experiment: Antibacterial activity against Staphylococcus aureus ATCC 6538 after 24 hrs by agar disk diffusion assay; assay type: functional
Outline: (§4)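 Disk diffusion with sterile 6 mm discs loaded with DMSO solutions of the test agents and placed on inoculated agar. Bacteria were pre-grown in Nutrient Broth at 30 °C for 24 h, and plates were incubated at 35 °C for 24 h. Each plate carried a reference antibiotic disc matched to the organism, and a DMSO-only solvent control was run.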

Bacillus cereus [22] = experiment: Antibacterial activity against Bacillus cereus ATCC 7064 after 24 hrs by agar disk diffusion assay; assay type: functional; outline: as §4
Proteus vulgaris [23] = experiment: Antibacterial activity against Proteus vulgaris ATCC 8427 after 24 hrs by agar disk diffusion assay; assay type: functional; outline: as §4
Listeria monocytogenes = experiment: Antibacterial activity against Listeria monocytogenes ATCC 15313 after 24 hrs by agar disk diffusion assay; assay type: functional; outline: as §4
Pseudomonas aeruginosa [24] = experiment: Antibacterial activity against Pseudomonas aeruginosa ATCC 27853 after 24 hrs by agar disk diffusion assay; assay type: functional; outline: as §4
Rhodotorula mucilaginosa [25] = experiment: Antifungal activity against Rhodotorula rubra DSM 70403 after 72 hrs by agar disk diffusion assay; assay type: functional
Outline: (§5)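 Sterile 6 mm paper discs were loaded with ligand solution freshly prepared in DMSO and placed on inoculated agar. The inoculum came from broth cultures: bacteria in Nutrient Broth at 30 °C for 24 h, yeasts in Malt Extract Broth for 48 h. Plates were incubated at 35 °C for 24 h (bacteria) or 25 °C for 72 h (yeasts). A DMSO solvent control and a reference antibiotic disc were included on each plate.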

Candida albicans = experiment: Antifungal activity against Candida albicans ATCC 10231 after 72 hrs by agar disk diffusion assay; assay type: functional; outline: as §5
[26] = test system: Hanseniaspora guilliermondii; experiment: Antifungal activity against Hanseniaspora guilliermondii DSM 3432 after 72 hrs by agar disk diffusion assay; assay type: functional; outline: as §5
Debaryomyces hansenii [27] = experiment: Antifungal activity against Debaryomyces hansenii DSM 70238 after 72 hrs by agar disk diffusion assay; assay type: functional; outline: as §5

| SMILES | MIC (Escherichia coli) [mg/L] | MIC (Staphylococcus aureus [1]) [mg/L] | MIC (Bacillus cereus [2]) [mg/L] | MIC (Micrococcus luteus) [mg/L] | MIC (Proteus vulgaris [3]) [mg/L] | MIC [4] [mg/L] | MIC (Pseudomonas aeruginosa [5]) [mg/L] | MIC (Rhodotorula mucilaginosa [6]) [mg/L] | MIC (Debaryomyces hansenii [7]) [mg/L] | viability at 10 µM [8] [%] | viability at 100 µM [9] [%] | viability at 0.1 µM [10] [%] | viability at 100 µM [11] [%] | viability at 0.1 µM (A549 [12]) [%] | viability at 1 µM (A549 [13]) [%] | viability at 10 µM (A549 [14]) [%] | viability at 0.1 µM (A549 [15]) [%] | viability at 1 µM (A549 [16]) [%] | viability at 10 µM (A549 [17]) [%] | viability at 100 µM (A549 [18]) [%] | also measured |
| --- | --- | --- | --- | --- | --- | --- | --- | --- | --- | --- | --- | --- | --- | --- | --- | --- | --- | --- | --- | --- | --- |
| O=C1CSCC(=O)Nc2nc(nc(-c3ccccc3)n2)NC(=O)CSCC(=O)Nc2nc(nc(-c3ccccc3)n2)N1 | 25 (≈ 41.5 µM) | 12.5 (≈ 20.7 µM) | 6.25 (≈ 10.4 µM) | 12.5 (≈ 20.7 µM) | 12.5 (≈ 20.7 µM) | 25 (≈ 41.5 µM) | 50 (≈ 83 µM) | 6.25 (≈ 10.4 µM) | 3.12 (≈ 5.19 µM) | > 86 | > 86 | > 86 | > 86 | > 86 | > 86 | > 86 | > 86 | > 86 | > 86 | > 86 | Activity (A549 [19]): inactive; Activity (23132-87): inactive; Activity (A549 [20]): inactive; Activity (Calf thymus DNA): inactive; inhibition zone (IZ) (Staphylococcus aureus [21]): 12 mm; inhibition zone (IZ) (Bacillus cereus [22]): 14 mm; inhibition zone (IZ) (Proteus vulgaris [23]): 12 mm; inhibition zone (IZ) (Listeria monocytogenes): 10 mm; inhibition zone (IZ) (Pseudomonas aeruginosa [24]): 9 mm; inhibition zone (IZ) (Rhodotorula mucilaginosa [25]): 17 mm; inhibition zone (IZ) (Candida albicans): 16 mm; inhibition zone (IZ) [26]: 20 mm; inhibition zone (IZ) (Debaryomyces hansenii [27]): 18 mm |
| O=C1CSSCC(=O)Nc2nc(nc(-c3ccccc3)n2)NC(=O)CSSCC(=O)Nc2nc(nc(-c3ccccc3)n2)N1 | 25 (≈ 37.5 µM) | 12.5 (≈ 18.7 µM) | 3.12 (≈ 4.69 µM) | 3.12 (≈ 4.69 µM) | 25 (≈ 37.5 µM) | 25 (≈ 37.5 µM) | 25 (≈ 37.5 µM) | 3.12 (≈ 4.69 µM) | 1.56 (≈ 2.34 µM) | > 86 | > 86 | > 86 | > 86 | > 86 | > 86 | > 86 | > 86 | > 86 | > 86 | > 86 | Activity (A549 [19]): inactive; Activity (23132-87): inactive; Activity (A549 [20]): inactive; Activity (Calf thymus DNA): inactive; inhibition zone (IZ) (Staphylococcus aureus [21]): 14 mm; inhibition zone (IZ) (Bacillus cereus [22]): 17 mm; inhibition zone (IZ) (Proteus vulgaris [23]): 11 mm; inhibition zone (IZ) (Listeria monocytogenes): 10 mm; inhibition zone (IZ) (Pseudomonas aeruginosa [24]): 11 mm; inhibition zone (IZ) (Rhodotorula mucilaginosa [25]): 18 mm; inhibition zone (IZ) (Candida albicans): 19 mm; inhibition zone (IZ) [26]: 20 mm; inhibition zone (IZ) (Debaryomyces hansenii [27]): 21 mm |
